pIC50: −log10 of the molar value.
What was measured:
Dihydropteroate synthase [1] = target: T1, Dihydropteroate synthase (Escherichia coli K-12, UniProt P0AC13); assay: (§1) In vitro inhibition of dihydropteroate synthase from Escherichia coli.; conditions: read-out: I50
T1 sequence (P0AC13 whole entry): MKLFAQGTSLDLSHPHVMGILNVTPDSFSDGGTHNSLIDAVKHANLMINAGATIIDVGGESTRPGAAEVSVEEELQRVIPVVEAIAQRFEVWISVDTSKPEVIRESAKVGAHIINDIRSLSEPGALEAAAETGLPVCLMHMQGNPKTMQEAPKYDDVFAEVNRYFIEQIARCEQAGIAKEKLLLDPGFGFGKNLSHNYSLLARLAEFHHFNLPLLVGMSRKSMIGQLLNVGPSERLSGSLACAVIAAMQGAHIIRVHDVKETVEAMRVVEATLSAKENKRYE
Procedure, shortened: (§2)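 Partially purified synthase from E. coli B. The assay used [14C]carboxy-p-aminobenzoic acid as substrate. Paper chromatography separated radiolabelled dihydropteroate from unreacted substrate. Results were given as the micromolar concentration giving 50% inhibition, or as percent inhibition at a stated concentration.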

[2] = target: T2, Dihydropteroate synthase (Escherichia coli K-12) (UniProt P0AC13); assay: In vitro percent inhibition of dihydropteroate synthase from Escherichia coli at 20 uM; procedure, shortened: as §2
T2 sequence (whole entry): T1 sequence (P0AC13 whole entry)

[3] = target: T2, Dihydropteroate synthase (Escherichia coli K-12); assay: Kinetic constant for synthase inhibition
Procedure, shortened: (§3)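 Kinetic runs varied either the pterin substrate or PABA across inhibitor levels. Velocity was nmol dihydropteroate formed in a 12-min incubation at 37 °C, plotted as double reciprocals. Data were computer-fitted to competitive or noncompetitive inhibition models and statistically tested for fit to each model.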

[4] = target: T2, Dihydropteroate synthase (Escherichia coli K-12); assay: as §1; design: concentration or dose not given beside the values; conditions: concentration not given here; procedure, shortened: as §2
Dihydropteroate synthase [5] = target: T1, Dihydropteroate synthase; assay: Inhibitory activity against binding of para-aminobenzoic acid to synthase; conditions: read-out: I50; procedure, shortened: as §3

SMILES: Cc1cc(NS(=O)(=O)c2ccc(N)cc2)no1 [SULFAMETHOXAZOLE]
- pIC50 (Dihydropteroate synthase [1]): 5.33

SMILES: CSc1nc(N)nc(O)c1N=O
- inhibition [2]: 17%

SMILES: Nc1nc(O)c(N=O)c(NCc2ccccc2)n1
- pIC50 (Dihydropteroate synthase [1]): 4.89

SMILES: Nc1nc(N)c(N=O)c(=O)[nH]1
- pIC50 (Dihydropteroate synthase [1]): 5.24

SMILES: CNc1nc(N)[nH]c(=O)c1[N+](=O)[O-]
- pIC50 (Dihydropteroate synthase [1]): 5.55

SMILES: Nc1nc(O)c(N=O)c(NCCCc2ccccc2)n1
- pIC50 (Dihydropteroate synthase [1]): 5.11

SMILES: CC(C)Nc1nc(N)nc(O)c1N=O
- pIC50 (Dihydropteroate synthase [1]): 3.68

SMILES: CNc1nc(N)nc(O)c1N=O
- Kis [3]: 0.085 µM
- pIC50 (Dihydropteroate synthase [1]): 5.80

SMILES: CCN(CC)c1nc(N)nc(O)c1N=O
- pIC50 (Dihydropteroate synthase [1]): 3.71

SMILES: Nc1nc(O)c([N+](=O)[O-])c(NCCCCc2ccccc2)n1
- pIC50 (Dihydropteroate synthase [1]): 4.68

SMILES: Nc1nc(O)c(N=O)c(Nc2ccccc2)n1
- inhibition [4]: < 10%
- pIC50 (Dihydropteroate synthase [1]): < 4.00

SMILES: Nc1nc(O)c(N=O)c(NCCCCCCCc2ccccc2)n1
- pIC50 (Dihydropteroate synthase [1]): 5.85
- pIC50 (Dihydropteroate synthase [5]): 5.85

SMILES: Nc1nc(O)c(N=O)c(NCCCCc2ccccc2)n1
- pIC50 (Dihydropteroate synthase [1]): 5.60

SMILES: N#Cc1c(O)nc(N)nc1NCCCCc1ccccc1
- pIC50 (Dihydropteroate synthase [1]): 3.54

SMILES: Nc1nc(O)c(N=O)c(NCCCCCCc2ccccc2)n1
- pIC50 (Dihydropteroate synthase [1]): 5.05

SMILES: CCNc1nc(N)nc(O)c1N=O
- pIC50 (Dihydropteroate synthase [1]): 4.96

SMILES: Nc1ccc(S(=O)(=O)Nc2nccs2)cc1 [SULFATHIAZOLE]
- pIC50 (Dihydropteroate synthase [1]): 5.60

SMILES: CNc1cc(O)nc(N)n1
- inhibition [4]: < 10%
- pIC50 (Dihydropteroate synthase [1]): < 3.96

SMILES: Nc1nc(O)c(N=O)c(NCCCO)n1
- pIC50 (Dihydropteroate synthase [1]): 4.46

SMILES: Nc1nc(O)c(N=O)c(NCCCS(=O)(=O)c2ccccc2)n1
- pIC50 (Dihydropteroate synthase [1]): 4.74

SMILES: Nc1nccc(O)n1
- inhibition [4]: < 10%
- pIC50 (Dihydropteroate synthase [1]): < 3.30

SMILES: Nc1nc(O)c(N=O)c(NCCCCCc2ccccc2)n1
- pIC50 (Dihydropteroate synthase [1]): 5.23

SMILES: CNc1nc(N)nc(O)c1C=O
- inhibition [4]: < 10%
- pIC50 (Dihydropteroate synthase [1]): < 3.52

SMILES: Nc1nc(O)c(N=O)c(O)n1
- inhibition [4]: < 10%
- pIC50 (Dihydropteroate synthase [1]): < 3.70

SMILES: Nc1nc(O)c(C=O)c(NCCCCc2ccccc2)n1
- inhibition [4]: < 10%
- pIC50 (Dihydropteroate synthase [1]): < 4.00

SMILES: Nc1nc(O)c(N=O)c(NCCCOc2ccccc2)n1
- Kis [3]: 0.69 µM
- pIC50 (Dihydropteroate synthase [1]): 5.43

SMILES: Nc1nc(O)c(N=O)c(NCCc2ccccc2)n1
- pIC50 (Dihydropteroate synthase [1]): 5.38
